In ChEMBL document CHEMBL1143007, “Synthesis and evaluation of 4/5-hydroxy-2,3-diaryl(substituted)-cyclopent-2-en-1-ones as cis-restricted analogues of combretastatin A-4 as novel anticancer agents” (J Med Chem, 2007):
In brackets after ≈: the same amount, converted by molar mass. Activity calls are given as the source filed them. The rule behind the calls is not given here.

Legend:
ECV-304 [1] = assay: Apoptosis in strongly adherent human ECV304 cells at 1000 nM assessed as DNA fragmentation; type: functional, cell-based
In short: (§1)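 ECV304 plated at 2 × 10⁶ cells per 90 mm dish in DMEM with 10% FCS, allowed 5-6 h to reattach, then exposed to 10 nM-1 µM for 24 h in fresh medium; 100 nM positive control. Strongly and loosely adherent cells harvested separately and lysed (1 mM Tris-Cl, 20 mM EDTA pH 8, 1% NP-40).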

[2] = Cytotoxicity against human ECV304 cells after 72 hrs by MTT assay; type: cell-based, ECV-304
In short: (§2)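 MTT assay. Cells seeded at 5000-10 000 per well and incubated at 37 °C in CO₂ with compound at 1-100 µg/mL in triplicate wells for 72 h, then MTT added. Absorbance read at 540 nm; % cytotoxicity = 100 × (1 − treated/control). IC50 obtained by nonlinear regression; NA means IC50 above 100 µg/mL.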

ECV-304 [3] = assay: Apoptosis in strongly adherent human ECV304 cells at 10 nM assessed as DNA fragmentation; type: functional, cell-based; in short: as §1
[4] = Cytotoxicity against human PA1 cells after 72 hrs by MTT assay; type: cell-based, PA-1; in short: as §2
HT-29 = assay: Cytotoxicity against human HT29 cells after 72 hrs by MTT assay; type: cell-based; in short: as §2
ECV-304 [5] = assay: Apoptosis in loosely adherent human ECV304 cells assessed as DNA fragmentation; type: functional, cell-based; in short: as §1
L132 = assay: Cytotoxicity against human L132 cells after 72 hrs by MTT assay; type: cell-based; in short: as §2
ECV-304 [6] = assay: Apoptosis in strongly adherent human ECV304 cells at 100 nM assessed as DNA fragmentation; type: functional, cell-based; in short: as §1
ECV-304 [7] = assay: Enhanced mitotic arrest in human ECV304 cells assessed as accumulation at G2/M phase at 1 uM after 24 hrs relative to control; type: functional
In short: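 ECV304 at 1.5 × 10⁶ cells per 90 mm dish in DMEM with 10% FCS overnight, then 1 µM for 24 h in fresh medium. Cells trypsinised, fixed in ice-cold 70% ethanol, treated with trypsin inhibitor and RNase, and stained with propidium iodide in the dark at 4-10 °C for 1 h. Flow cytometry with low gate at 10% of the G1 peak; G1 and G2/M fractions against untreated control.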

DU-145 = assay: Cytotoxicity against human DU145 cells after 72 hrs by MTT assay; type: cell-based; in short: as §2
KB = assay: Cytotoxicity against human KB cells after 72 hrs by MTT assay; type: cell-based; in short: as §2
[8] = Cytotoxicity against human Hep2 cells after 72 hrs by MTT assay; type: cell-based, HEp-2; in short: as §2
HEK293 = assay: Cytotoxicity against human HEK293 cells after 72 hrs by MTT assay; type: cell-based; in short: as §2
MIA PaCa-2 = assay: Cytotoxicity against human MiaPaCa2 cells after 72 hrs by MTT assay; type: cell-based; in short: as §2
[9] = Homo sapiens, ECV-304, 72 h, read-out: IC50
[10] = Homo sapiens, PA-1, 72 h, read-out: IC50
[11] = Homo sapiens, HT-29, 72 h, read-out: IC50
[12] = Homo sapiens, L132, 72 h, read-out: IC50
[13] = Homo sapiens, DU-145, 72 h, read-out: IC50
[14] = Homo sapiens, KB, 72 h, read-out: IC50
[15] = Homo sapiens, HEp-2, 72 h, read-out: IC50
[16] = Homo sapiens, HEK293, 72 h, read-out: IC50
[17] = Homo sapiens, MIA PaCa-2, 72 h, read-out: IC50

Row | SMILES | IC50 [2, 9] [µg/mL] | IC50 [4, 10] [µg/mL] | IC50 (HT-29; [11]) [µg/mL] | IC50 (L132; [12]) [µg/mL] | IC50 (DU-145; [13]) [µg/mL] | IC50 (KB; [14]) [µg/mL] | IC50 [8, 15] [µg/mL] | IC50 (HEK293; [16]) [µg/mL] | IC50 (MIA PaCa-2; [17]) [µg/mL] | other results
1 | COc1ccc(C2=C(c3cc(OC)c(OC)c(OC)c3)C(=O)C(O)C2)cc1 (stereo unspecified) | < 1 | < 1 | < 1 | < 1 | > 100 | < 1 | < 1 | 6.3 (≈ 17 µM) | < 1 | Activity (ECV-304 [1]): inactive; Activity (ECV-304 [3]): inactive; Activity (ECV-304 [5]): Dose-dependent effect; Activity (ECV-304 [6]): inactive; Activity (ECV-304 [7]): 54%
2 | COc1cc(C2=C(c3cc(C)c(OC)c(C)c3)C(OC(C)=O)CC2=O)cc(OC)c1OC (stereo unspecified) | > 100 | > 100 | > 100 | > 100 | > 100 | > 100 | > 100 | > 100 | > 100 | –
3 | COc1ccc(OC)c(C2=C(c3cc(OC)c(OC)c(OC)c3)C(=O)CC2O[Si](C)(C)C(C)(C)C)c1 (stereo unspecified) | 6.5 (≈ 12.6 µM) | 17 (≈ 33 µM) | 5 (≈ 9.71 µM) | 100 (≈ 194 µM) | 100 (≈ 194 µM) | 10 (≈ 19.4 µM) | 19 (≈ 36.9 µM) | 9.5 (≈ 18.5 µM) | > 100 | –
4 | COc1ccc(C2=C(c3cc(OC)c(OC)c(OC)c3)C(=O)C(O)C2)cc1F (stereo unspecified) | 19.5 (≈ 50.2 µM) | > 100 | < 1 | < 1 | 27 (≈ 69.5 µM) | 4.5 (≈ 11.6 µM) | < 1 | > 100 | 64 (≈ 165 µM) | –
5 | COc1ccc(C2=C(c3cc(OC)c(OC)c(OC)c3)/C(=N\O)C(O)C2)cc1OC(C)C (stereo unspecified) | 96 (≈ 216 µM) | 61 (≈ 138 µM) | 69 (≈ 156 µM) | 75 (≈ 169 µM) | 81 (≈ 183 µM) | 95 (≈ 214 µM) | 40 (≈ 90.2 µM) | 36.8 (≈ 82.9 µM) | 98 (≈ 221 µM) | –
6 | COc1cc(C2=C(c3ccccc3)C(O[Si](C)(C)C(C)(C)C)CC2=O)cc(OC)c1OC (stereo unspecified) | > 100 | > 100 | > 100 | > 100 | > 100 | > 100 | > 100 | > 100 | > 100 | –
7 | COc1ccc(C2=C(c3cc(OC)c(OC)c(OC)c3)C(=O)C(O)C2)cc1NC(=O)c1ccccc1 (stereo unspecified) | > 100 | > 100 | > 100 | > 100 | > 100 | > 100 | > 100 | > 100 | > 100 | –
8 | COc1ccc(C2=C(c3cc(OC)c(OC)c(OC)c3)C(=O)C(OC(C)=O)C2)cc1OC(C)C (stereo unspecified) | > 100 | > 100 | > 100 | > 100 | > 100 | > 100 | > 100 | > 100 | > 100 | –
9 | COc1ccc(C2=C(c3cc(OC)c(OC)c(OC)c3)/C(=N\O)C(O)C2)cc1F (stereo unspecified) | 43 (≈ 107 µM) | > 100 | < 1 | < 1 | 10 (≈ 24.8 µM) | < 1 | < 1 | > 100 | 94 (≈ 233 µM) | –
10 | COc1ccc(C2=C(c3cc(OC)c(OC)c(OC)c3)CC(O)C2=O)cc1[N+](=O)[O-] (stereo unspecified) | > 100 | > 100 | > 100 | > 100 | > 100 | > 100 | > 100 | > 100 | > 100 | –
11 | COc1ccc(C2=C(c3cc(OC)c(OC)c(OC)c3)C(=O)CC2O[Si](C)(C)C(C)(C)C)cc1 (stereo unspecified) | > 100 | > 100 | > 100 | > 100 | > 100 | > 100 | > 100 | > 100 | > 100 | –
12 | COc1cc(C2=C(c3cc(C)c(OC)c(C)c3)C(O)CC2=O)cc(OC)c1OC (stereo unspecified) | > 100 | > 100 | > 100 | > 100 | > 100 | > 100 | > 100 | > 100 | > 100 | –
13 | COc1ccc(C2=C(c3cc(OC)c(OC)c(OC)c3)C(=O)C(OC(C)=O)C2)cc1Cl (stereo unspecified) | 3.5 (≈ 7.83 µM) | > 100 | < 1 | < 1 | 64 (≈ 143 µM) | 64 (≈ 143 µM) | < 1 | 60 (≈ 134 µM) | 24 (≈ 53.7 µM) | –
14 | O/N=C1/CC(O)C(c2ccccc2)=C1c1ccccc1 (stereo unspecified) | > 100 | > 100 | > 100 | > 100 | > 100 | > 100 | > 100 | > 100 | > 100 | –
15 | COc1ccc(C2=C(c3cc(OC)c(OC)c(OC)c3)CC(O)C2=O)cc1N (stereo unspecified) | > 100 | 20 (≈ 51.9 µM) | < 1 | 54 (≈ 140 µM) | 41 (≈ 106 µM) | < 1 | 16 (≈ 41.5 µM) | > 100 | > 100 | –
16 | COC(=O)c1cc(C2=C(c3cc(OC)c(OC)c(OC)c3)C(=O)CC2O[Si](C)(C)C(C)(C)C)ccc1OC (stereo unspecified) | > 100 | > 100 | > 100 | > 100 | > 100 | > 100 | > 100 | > 100 | > 100 | –
17 | COc1ccc(C2=C(c3cc(OC)c(OC)c(OC)c3)/C(=N\O)CC2OC(C)=O)cc1 (stereo in doubt; 40) | – | – | < 1 | – | 21 (≈ 49.1 µM) | – | – | 22 (≈ 51.5 µM) | < 1 | IC50 ([2]; ecv-304): 60 µg/mL (≈ 140 µM); IC50 ([4]; pa-1): < 1 µg/mL; IC50 (L132; l132): < 1 µg/mL; IC50 (KB; kb): < 1 µg/mL; IC50 ([8]; hep-2): < 1 µg/mL
18 | COc1ccc(C2=C(c3cc(OC)c(OC)c(OC)c3)C(=O)C(O)C2)cc1Cl (stereo unspecified) | 20 (≈ 49.4 µM) | > 100 | < 1 | < 1 | 40 (≈ 98.8 µM) | 2.5 (≈ 6.18 µM) | < 1 | > 100 | > 100 | –
19 | COc1ccc(OC)c(C2=C(c3cc(OC)c(OC)c(OC)c3)C(=O)CC2O)c1 (stereo unspecified) | > 100 | > 100 | > 100 | > 100 | > 100 | > 100 | > 100 | > 100 | > 100 | –
20 | COc1ccc(C2=C(c3cc(OC)c(OC)c(OC)c3)/C(=N\O)CC2O)cc1O (stereo unspecified) | > 100 | 3.7 (≈ 9.22 µM) | 9 (≈ 22.4 µM) | 8 (≈ 19.9 µM) | 23 (≈ 57.3 µM) | 10 (≈ 24.9 µM) | < 1 | > 100 | > 100 | –
21 | COc1ccc(C2=C(c3cc(OC)c(OC)c(OC)c3)/C(=N\O)CC2OC(C)=O)cc1 (stereo in doubt; 22) | – | – | – | – | – | – | – | – | – | IC50 ([2]; ecv-304): 4 µg/mL (≈ 9.36 µM); IC50 ([4]; pa-1): 20 µg/mL (≈ 46.8 µM); IC50 (HT-29; ht-29): 1.5 µg/mL (≈ 3.51 µM); IC50 (L132; l132): 20 µg/mL (≈ 46.8 µM); IC50 (DU-145; du-145): 20 µg/mL (≈ 46.8 µM); IC50 (KB; kb): 5 µg/mL (≈ 11.7 µM); IC50 ([8]; hep-2): 3 µg/mL (≈ 7.02 µM); IC50 (HEK293; hek293): 32 µg/mL (≈ 74.9 µM); IC50 (MIA PaCa-2; mia paca-2): 1 µg/mL (≈ 2.34 µM)
22 | COc1ccc(C2=C(c3cc(OC)c(OC)c(OC)c3)/C(=N\O)C(OC(C)=O)C2)cc1Cl (stereo unspecified) | 8 (≈ 17.3 µM) | 37.5 (≈ 81.2 µM) | < 1 | < 1 | 17 (≈ 36.8 µM) | 50 (≈ 108 µM) | < 1 | 32 (≈ 69.3 µM) | 10 (≈ 21.6 µM) | –
23 | COc1ccc(C2=C(c3cc(OC)c(OC)c(OC)c3)/C(=N\O)C(O)C2)cc1Cl (stereo unspecified) | 18.5 (≈ 44.1 µM) | > 100 | < 1 | < 1 | 16 (≈ 38.1 µM) | 9.8 (≈ 23.3 µM) | < 1 | 50 (≈ 119 µM) | 33 (≈ 78.6 µM) | –
24 | COc1ccc(C2=C(c3cc(OC)c(OC)c(OC)c3)C(=O)CC2O)cc1O (stereo unspecified) | > 100 | < 1 | < 1 | < 1 | 8 (≈ 20.7 µM) | < 1 | < 1 | > 100 | > 100 | –
